Target: T1, Fatty-acid amide hydrolase 1 (Homo sapiens, UniProt O00519)
T1 sequence (O00519 whole entry): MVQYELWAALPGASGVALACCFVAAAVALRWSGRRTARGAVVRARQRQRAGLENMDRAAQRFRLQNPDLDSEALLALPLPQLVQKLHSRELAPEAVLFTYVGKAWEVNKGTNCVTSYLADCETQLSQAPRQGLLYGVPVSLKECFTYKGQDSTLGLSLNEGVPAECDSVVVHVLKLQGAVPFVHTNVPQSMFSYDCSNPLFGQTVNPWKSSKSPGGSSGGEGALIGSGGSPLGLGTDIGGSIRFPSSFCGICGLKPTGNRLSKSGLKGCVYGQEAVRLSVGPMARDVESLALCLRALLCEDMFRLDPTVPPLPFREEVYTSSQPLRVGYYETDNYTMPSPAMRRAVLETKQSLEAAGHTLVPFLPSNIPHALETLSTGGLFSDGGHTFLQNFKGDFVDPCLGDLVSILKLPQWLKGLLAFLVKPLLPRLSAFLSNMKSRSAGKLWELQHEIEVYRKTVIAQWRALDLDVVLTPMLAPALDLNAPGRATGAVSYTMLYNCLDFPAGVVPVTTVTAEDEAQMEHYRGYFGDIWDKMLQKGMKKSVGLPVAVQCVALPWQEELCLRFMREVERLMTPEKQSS
Assay: Inhibition of human recombinant FAAH using [3H]anandamide by competitive hydrolysis assay
Summary of the method: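 Compounds were added in DMSO, with DMSO alone as control, plus [3H]-AEA at 2 μM final, 37 °C for 10 min. The reaction was stopped on ice with cold chloroform/methanol (1:1), and the aqueous phase was counted by LSC with the buffer-only blank subtracted. IC50 is the mean of three independent experiments.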

## CC(=O)O[C@@H]1[C@@H]([C@@H](C)OC(=O)CCc2ccccc2)C(=O)N1C(=O)CCc1ccccc1 [1-(3-Phenylpropanoyl)-(3R,4R)-3-[1(R)-(3-phenylpropanoyloxy)-ethyl]-4-(acetoxy)-azetidin-2-one]
  IC50: 2.19 µM

Reference: BindingDB's records for doi:10.1021/jm9008532 (Universite Catholique De Louvain, 2009)
